{"data": "Measurements gathered from unrelated publications", "target": "Mitogen-activated protein kinase 11 (MAPK11, Homo sapiens, UniProt Q15759)", "note": "Protocols differ between the studies behind these lines."}
{"Compound": "COc1cc(/C=C/C(=O)CC(=O)/C=C/c2ccc(O)c(OC)c2)ccc1O", "test": "enzyme activity, inhibitor", "conditions": "1 µM", "endpoint": "activity vs control", "result": "101%"}
{"Compound": "Cn1c2c(c3ccccc31)C(C#N)C(C)(C)NC2=O (stereo not shown)", "test": "thermal stability, DSF", "conditions": "10 µM", "endpoint": "ΔTm", "result": "-0.7 °C"}
{"Compound": "Cc1nc(Cc2cccc(C(F)(F)F)c2)sc1-c1ccc(C(N)=O)nc1", "test": "cell-free assay, competition with immobilised ligand", "conditions": "1 µM", "endpoint": "remaining binding", "result": "95%"}
{"Compound": "Cc1cc(NC(=O)c2cccc3cc(-c4cccc5[nH]nc(N)c45)ccc23)ccc1F", "test": "enzyme activity, inhibitor", "conditions": "0.1 µM", "endpoint": "activity vs control", "result": "69%"}
{"Compound": "Cc1cnc(NC2CCOCC2)nc1-n1cnc(C(=O)NC(CN)c2cc(F)cc(Cl)c2)c1 (stereo not shown)", "test": "enzyme activity, inhibitor, radiometric", "conditions": "1 µM", "endpoint": "remaining activity", "result": "78%"}
{"Compound": "CCCS(=O)(=O)Nc1ccc(F)c(C(=O)c2c[nH]c3ncc(-c4ccc(Cl)cc4)cc23)c1F", "test": "enzyme activity, inhibitor", "conditions": "1 µM", "endpoint": "inhibition", "result": "< 10%"}
{"Compound": "Cc1ccc(Nc2nccc(N(C)c3ccc4c(C)n(C)nc4c3)n2)cc1S(N)(=O)=O", "test": "enzyme activity, inhibitor", "conditions": "10 µM", "endpoint": "inhibition", "result": "64%"}
{"Compound": "Cn1nc(C(=O)NCc2ccc(C(=O)O)cc2)cc1-c1ccc2[nH]ccc2c1", "test": "cell-free assay, competition with immobilised ligand", "conditions": "0.1 µM", "endpoint": "remaining binding", "result": "86%"}
{"Compound": "N#CC1c2c([nH]c3c(Cl)c(Cl)ccc23)C(=O)NC12CCCCC2 (racemic)", "test": "thermal stability, DSF", "conditions": "10 µM", "endpoint": "ΔTm", "result": "-0.1 °C"}
{"Compound": "CO[C@H]1CC[C@H](CNc2ccc(S(=O)(=O)NC(=O)c3ccc(N4CCN(CC5=C(c6ccc(Cl)cc6)CC(C)(C)CC5)CC4)cc3Oc3cnc4[nH]ccc4c3)cc2[N+](=O)[O-])CC1", "test": "cell-free assay, competition with immobilised ligand", "conditions": "1 µM", "endpoint": "remaining binding", "result": "60%"}
{"Compound": "COc1cc2c(Nc3ccc(Br)cc3F)ncnc2cc1OCC1CCN(C)CC1", "test": "cell-free assay", "conditions": "0.5 µM", "endpoint": "remaining signal", "result": "97.1%"}
{"Compound": "COc1cc(Nc2cnc(C#N)c(O[C@H](C)CN(C)C)n2)ncc1-c1cnn(C)c1", "test": "enzyme activity, inhibitor, radiometric", "conditions": "1 µM", "endpoint": "remaining activity", "result": "96%"}
{"Compound": "O=C(Nc1ccc(Oc2ccc(F)cc2)cc1)N1CCc2ncccc2[C@H]1c1ccc(F)cc1", "test": "cell-free assay, competition with immobilised ligand", "conditions": "1 µM", "endpoint": "remaining binding", "result": "100%"}
{"Compound": "CNC(=O)c1cc(Oc2ccc(NC(=O)Nc3ccc(Cl)c(C(F)(F)F)c3)cc2)ccn1", "test": "cell-free assay", "conditions": "0.5 µM", "endpoint": "remaining signal", "result": "46.9%"}
{"Compound": "COc1cc(Cl)c(C(=O)N[C@@H](CN[C@H]2CC[C@@H](N)CC2)Cc2ccc(C#N)cc2)cc1-c1ccc(CN[C@H](C)c2ccc(C)cc2)o1", "test": "enzyme activity, inhibitor", "conditions": "1 µM", "endpoint": "remaining activity", "result": "92%"}
{"Compound": "O=C1NC(c2ccccn2)Sc2ccccc21 (stereo not shown)", "test": "cell-free assay, competition with immobilised ligand", "conditions": "1 µM", "endpoint": "remaining binding", "result": "100%"}
{"Compound": "CC/C(=N\\NC(=O)NCc1cccc(O)c1)c1ccc(O)c(C)c1O", "test": "enzyme activity, inhibitor", "conditions": "0.1 µM", "endpoint": "inhibition", "result": "0.5%"}
{"Compound": "Cc1sc(C(=O)NC2COC2)cc1-n1cc(NC(=O)Nc2c(F)cccc2Cl)cn1", "test": "enzyme activity, inhibitor", "conditions": "10 µM", "endpoint": "remaining activity", "result": "94.3%"}
{"Compound": "CNCc1ccccc1-c1csc([C@H](C)Nc2nc(C)nc3cc(OC)c(OC)cc23)c1", "test": "cell-free assay, competition with immobilised ligand", "conditions": "1 µM", "endpoint": "remaining binding", "result": "100%"}
{"Compound": "Cn1c2c(c3ccc(Cl)c(Cl)c31)C(C#N)C1(CCNCC1)NC2=O (racemic)", "test": "thermal stability, DSF", "conditions": "10 µM", "endpoint": "ΔTm", "result": "0.2 °C"}
{"Compound": "CN(c1ncccc1CNc1nc(Nc2ccc3c(c2)CC(=O)N3)ncc1C(F)(F)F)S(C)(=O)=O", "test": "enzyme activity, inhibitor", "conditions": "1 µM", "endpoint": "inhibition", "result": "7.8%"}
{"Compound": "COc1cc2ncnc(Nc3ccc(Oc4ccccc4)c(C)c3C)c2cc1OC", "test": "enzyme activity, inhibitor", "conditions": "1 µM", "endpoint": "inhibition", "result": "6%"}
